Test results as given in ChEMBL document CHEMBL3877264, “Quinolidene-rhodanine conjugates: Facile synthesis and biological evaluation” (Eur J Med Chem, 2017).
Converted amounts (≈) assume the structure as drawn.

Experiments:
Type in all cases: functional
[1] = test system: Mycobacterium tuberculosis; test: Growth inhibition of Mycobacterium tuberculosis H37Ra ATCC 25177 at active stage measured after 8 days by XTT dye based two fold dilution method; conditions: H37Ra ATCC 25177, 192 h
Method in brief: (§1)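 MTB H37Ra was grown in Dubos medium, then exposed in Mycobacterium pheli minimal medium (pH 6.6) to compounds dissolved in DMSO. The assay ended on day 8 (active) or day 12 (dormant). Viable cells were measured by XTT reduction menadione assay at 470 nm, blank-corrected, relative to vehicle control. Triplicates were expressed as mean ± SD. MIC came from dose-response curves.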

[2] = test system: Mycobacterium tuberculosis; test: Growth inhibition of Mycobacterium bovis BCG ATCC 35743 at dormant stage at 10 ug/ml measured after 12 days by nitrate reductase dye based two fold dilution method relative to control; conditions: BCG str. ATCC 35743, 288 h, read-out: GI
Method in brief: (§2)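 M. bovis BCG was grown in Dubos medium and assayed in Mycobacterium pheli minimal medium (pH 6.6), with compounds from DMSO stocks. Incubation lasted 8 days for active and 12 days for dormant cultures. Viability was read by nitrate reductase at 540 nm against cell-free blanks, with vehicle set as 100% growth. Primary screen was at 30, 10 and 3 µg/ml, in triplicate, mean ± SD. MIC was taken from dose-response curves.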

[3] = test system: Mycobacterium tuberculosis; test: Growth inhibition of Mycobacterium bovis BCG ATCC 35743 at dormant stage at 3 ug/ml measured after 12 days by nitrate reductase dye based two fold dilution method relative to control; conditions: BCG str. ATCC 35743, 288 h, read-out: GI; method in brief: as §2
Bacillus subtilis [4] = test: Antibacterial activity against Bacillus subtilis NCIM 2079 measured after 12 hrs; conditions: NCIM 2079, 12 h
Method in brief: (§3)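 Bacteria grown in LB at 37 °C and 180 rpm to OD 1. Compounds added to wells, then 0.1% inoculum of 1 OD culture (620 nm). Growth read as OD at 620 nm after 8 h for gram-negative and after 12 h for gram-positive strains.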

Staphylococcus aureus [5] = test: Growth inhibition of Staphylococcus aureus NCIM 2010 at 10 ug/ml measured after 12 hrs relative to control; conditions: NCIM 2010, 12 h, read-out: GI; method in brief: as §3
Staphylococcus aureus [6] = test: Growth inhibition of Staphylococcus aureus NCIM 2010 at 30 ug/ml measured after 12 hrs relative to control; conditions: NCIM 2010, 12 h, read-out: GI; method in brief: as §3
Escherichia coli [7] = test: Growth inhibition of Escherichia coli NCIM 2688 at 10 ug/ml measured after 8 hrs relative to control; conditions: NCIM 2688, 8 h, read-out: GI; method in brief: as §3
[8] = Antifungal activity against Fusarium oxysporum NCIM 1332 by standard agar method
Method in brief: (§4)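 MICs determined by standard agar method; DMSO as solvent control.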

[9] = test system: Mycobacterium tuberculosis; test: Growth inhibition of Mycobacterium bovis BCG ATCC 35743 at active stage measured after 8 days by nitrate reductase dye based two fold dilution method; conditions: BCG str. ATCC 35743, 192 h; method in brief: as §2
[10] = test system: Mycobacterium tuberculosis; test: Growth inhibition of Mycobacterium bovis BCG ATCC 35743 at dormant stage at 30 ug/ml measured after 12 days by nitrate reductase dye based two fold dilution method relative to control; conditions: BCG str. ATCC 35743, 288 h, read-out: GI; method in brief: as §2
Pseudomonas fluorescens [11] = test: Antibacterial activity against Pseudomonas fluorescens NCIM 2036 measured after 8 hrs; conditions: NCIM 2036, 8 h; method in brief: as §3
[12] = Antifungal activity against Cryptococcus neoformans NCIM 576 by standard agar method; method in brief: as §4
Escherichia coli [13] = test: Growth inhibition of Escherichia coli NCIM 2688 at 30 ug/ml measured after 8 hrs relative to control; conditions: NCIM 2688, 8 h, read-out: GI; method in brief: as §3
Bacillus subtilis [14] = test: Growth inhibition of Bacillus subtilis NCIM 2079 at 30 ug/ml measured after 12 hrs relative to control; conditions: NCIM 2079, 12 h, read-out: GI; method in brief: as §3
Pseudomonas fluorescens [15] = test: Growth inhibition of Pseudomonas fluorescens NCIM 2036 at 30 ug/ml measured after 8 hrs relative to control; conditions: NCIM 2036, 8 h, read-out: GI; method in brief: as §3
Staphylococcus aureus [16] = test: Antibacterial activity against of Staphylococcus aureus NCIM 2010 measured after 12 hrs; conditions: NCIM 2010, 12 h; method in brief: as §3
Bacillus subtilis [17] = test: Growth inhibition of Bacillus subtilis NCIM 2079 at 3 ug/ml measured after 12 hrs relative to control; conditions: NCIM 2079, 12 h, read-out: GI; method in brief: as §3
Escherichia coli [18] = test: Growth inhibition of Escherichia coli NCIM 2688 at 3 ug/ml measured after 8 hrs relative to control; conditions: NCIM 2688, 8 h, read-out: GI; method in brief: as §3
[19] = test system: Mycobacterium tuberculosis; test: Growth inhibition of Mycobacterium tuberculosis H37Ra ATCC 25177 at dormant stage measured after 12 days by XTT dye based two fold dilution method; conditions: H37Ra ATCC 25177, 288 h; method in brief: as §1
Escherichia coli [20] = test: Antibacterial activity against Escherichia coli NCIM 2688 measured after 8 hrs; conditions: NCIM 2688, 8 h; method in brief: as §3
Aspergillus flavus = test: Antifungal activity against Aspergillus flavus NCIM 539 by standard agar method; method in brief: as §4
Candida albicans = test: Antifungal activity against Candida albicans NCIM 3471 by standard agar method; method in brief: as §4
Pseudomonas fluorescens [21] = test: Growth inhibition of Pseudomonas fluorescens NCIM 2036 at 10 ug/ml measured after 8 hrs relative to control; conditions: NCIM 2036, 8 h, read-out: GI; method in brief: as §3
Pseudomonas fluorescens [22] = test: Growth inhibition of Pseudomonas fluorescens NCIM 2036 at 3 ug/ml measured after 8 hrs relative to control; conditions: NCIM 2036, 8 h, read-out: GI; method in brief: as §3
Bacillus subtilis [23] = test: Growth inhibition of Bacillus subtilis NCIM 2079 at 10 ug/ml measured after 12 hrs relative to control; conditions: NCIM 2079, 12 h, read-out: GI; method in brief: as §3
Aspergillus niger = test: Antifungal activity against Aspergillus niger NCIM 1196 by standard agar method; method in brief: as §4
[24] = test system: Mycobacterium tuberculosis; test: Growth inhibition of Mycobacterium bovis BCG ATCC 35743 at dormant stage measured after 12 days by nitrate reductase dye based two fold dilution method; conditions: BCG str. ATCC 35743, 288 h; method in brief: as §2
Staphylococcus aureus [25] = test: Growth inhibition of Staphylococcus aureus NCIM 2010 at 3 ug/ml measured after 12 hrs relative to control; conditions: NCIM 2010, 12 h, read-out: GI; method in brief: as §3

| SMILES | IC50 [1] [µg/mL] | IC90 [1] [µg/mL] | inhibition of growth at 10 µg/mL [2] [%] | inhibition of growth at 3 µg/mL [3] [%] | MIC (Bacillus subtilis [4]) [µg/mL] | inhibition of growth at 10 µg/mL (Staphylococcus aureus [5]) [%] | inhibition of growth at 30 µg/mL (Staphylococcus aureus [6]) [%] | inhibition of growth at 10 µg/mL (Escherichia coli [7]) [%] | MIC [8] [µg/mL] | IC50 [9] [µg/mL] | IC90 [9] [µg/mL] | inhibition of growth at 30 µg/mL [10] [%] | MIC (Pseudomonas fluorescens [11]) [µg/mL] | MIC [12] [µg/mL] | inhibition of growth at 30 µg/mL (Escherichia coli [13]) [%] | inhibition of growth at 30 µg/mL (Bacillus subtilis [14]) [%] | inhibition of growth at 30 µg/mL (Pseudomonas fluorescens [15]) [%] | MIC (Staphylococcus aureus [16]) [µg/mL] | inhibition of growth at 3 µg/mL (Bacillus subtilis [17]) [%] | inhibition of growth at 3 µg/mL (Escherichia coli [18]) [%] | further results |
| --- | --- | --- | --- | --- | --- | --- | --- | --- | --- | --- | --- | --- | --- | --- | --- | --- | --- | --- | --- | --- | --- |
| Cc1ccc2cc(/C=C3\SC(=S)N(CCC(=O)O)C3=O)c(Cl)nc2c1 | > 30 | > 30 | 7.51 | 19.1 | > 30 | -17.8 | -15 | 28.8 | 100 (≈ 255 µM) | > 30 | > 30 | -9.18 | > 30 | 150 (≈ 382 µM) | 10.3 | -7.94 | 6.75 | > 30 | -6.11 | 18.5 | IC50 [19]: > 30 µg/mL; IC90 [19]: > 30 µg/mL; MIC (Escherichia coli [20]): > 30 µg/mL; MIC (Aspergillus flavus): 150 µg/mL (≈ 382 µM); MIC (Candida albicans): 25 µg/mL (≈ 63.6 µM); inhibition of growth at 10 µg/mL (Pseudomonas fluorescens [21]): 17.1%; inhibition of growth at 3 µg/mL (Pseudomonas fluorescens [22]): 5.88%; inhibition of growth at 10 µg/mL (Bacillus subtilis [23]): -5.45%; MIC (Aspergillus niger): 150 µg/mL (≈ 382 µM); IC50 [24]: > 30 µg/mL; IC90 [24]: > 30 µg/mL; inhibition of growth at 3 µg/mL (Staphylococcus aureus [25]): -6.25% |
| O=C(O)CCN1C(=O)/C(=C/c2cc3ccccc3nc2Cl)SC1=S | > 30 | > 30 | -18.9 | -3.3 | > 30 | -20.6 | -22.9 | -52.5 | 125 (≈ 330 µM) | > 30 | > 30 | 49.1 | > 30 | 50 (≈ 132 µM) | -59 | 6.41 | -6.76 | > 30 | 3 | -47.5 | IC50 [19]: > 30 µg/mL; IC90 [19]: > 30 µg/mL; MIC (Escherichia coli [20]): > 30 µg/mL; MIC (Aspergillus flavus): 50 µg/mL (≈ 132 µM); MIC (Candida albicans): 100 µg/mL (≈ 264 µM); inhibition of growth at 10 µg/mL (Pseudomonas fluorescens [21]): -0.29%; inhibition of growth at 3 µg/mL (Pseudomonas fluorescens [22]): -48%; inhibition of growth at 10 µg/mL (Bacillus subtilis [23]): 6.32%; MIC (Aspergillus niger): 75 µg/mL (≈ 198 µM); IC50 [24]: > 30 µg/mL; IC90 [24]: > 30 µg/mL; inhibition of growth at 3 µg/mL (Staphylococcus aureus [25]): -28.2% |
| Cc1cccc2cc(/C=C3\SC(=S)N(CCC(=O)O)C3=O)c(Cl)nc12 | > 30 | > 30 | 27.9 | 17.2 | > 30 | -19.7 | -12.1 | 4.27 | 100 (≈ 255 µM) | > 30 | > 30 | 24.8 | > 30 | 100 (≈ 255 µM) | 10.5 | -5.57 | 16 | > 30 | -3.04 | 8.12 | IC50 [19]: > 30 µg/mL; IC90 [19]: > 30 µg/mL; MIC (Escherichia coli [20]): > 30 µg/mL; MIC (Aspergillus flavus): 150 µg/mL (≈ 382 µM); MIC (Candida albicans): 50 µg/mL (≈ 127 µM); inhibition of growth at 10 µg/mL (Pseudomonas fluorescens [21]): -2.3%; inhibition of growth at 3 µg/mL (Pseudomonas fluorescens [22]): 4.57%; inhibition of growth at 10 µg/mL (Bacillus subtilis [23]): -5.28%; MIC (Aspergillus niger): 75 µg/mL (≈ 191 µM); IC50 [24]: > 30 µg/mL; IC90 [24]: > 30 µg/mL; inhibition of growth at 3 µg/mL (Staphylococcus aureus [25]): -4.02% |
